The values that follow come from ChEMBL document CHEMBL1153548 (Antimicrob Agents Chemother, 2007).

Values after ≈ are worked out from the molar mass of the structure shown.

A short description of series [1]: Efflux clearance from middle ear fluid to plasma in Streptococcus pneumoniae WT3-infected Chinchilla lanigera assessed as unbound Km at 40000 ug/kg, iv followed by local dose of 19 ug/kg into intra-middle ear by compartmental microdialysis. It is filed as ADME, organism-based.
Series [2] in a line: Efflux clearance from middle ear fluid to plasma in Streptococcus pneumoniae WT3-infected Chinchilla lanigera assessed as unbound Km at 40000 ug/kg, iv followed by local dose of 96 ug/kg into intra-middle ear by compartmental microdialysis. It is filed as ADME, organism-based.
A short description of series [3]: Efflux clearance from middle ear fluid to plasma in Chinchilla lanigera assessed as unbound Km at 40000 ug/kg, iv followed by local dose of 19 ug/kg into intra-middle ear by compartmental microdialysis. It counts as ADME, organism-based.
The nature of series [4]: Efflux clearance from middle ear fluid to plasma in Chinchilla lanigera assessed as unbound Km at 40000 ug/kg, iv followed by local dose of 13 ug/kg into intra-middle ear by compartmental microdialysis. It is filed as ADME, organism-based.
A short description of series [5]: Efflux clearance from middle ear fluid to plasma in Chinchilla lanigera assessed as unbound Km at 40000 ug/kg, iv followed by local dose of 66 ug/kg into intra-middle ear by compartmental microdialysis. It is filed as ADME, organism-based.
Series [6] in a line: Efflux clearance from middle ear fluid to plasma in Chinchilla lanigera assessed as unbound Km at 40000 ug/kg, iv followed by local dose of […] into intra-middle ear by compartmental microdialysis. It is filed as ADME, organism-based.
Series [7] in a line: Efflux clearance from middle ear fluid to plasma in Chinchilla lanigera assessed as unbound Km at 15000 ug/kg, iv followed by local dose of 164 ug/kg into intra-middle ear by compartmental microdialysis. It is filed as ADME, organism-based.
Series [8] has as its system Streptococcus pneumoniae. In words: Antimicrobial activity against amoxicillin-resistant Streptococcus pneumoniae. It counts as functional.
The subject of series [9] is Streptococcus pneumoniae. In words: Antimicrobial activity against Streptococcus pneumoniae WT3 infected in bolus iv dosed Chinchilla lanigera assessed as log reduction in bacterial count within 10 hrs of additional local drug administration into intra-middle ear. It counts as functional. The gist of the method:
(§1)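 Awake chinchillas with 50 CFU S. pneumoniae WT3 in 100 µl PBS inoculated into both middle ear bullae. […] MEF (30-100 µl) was drawn at 1 h predose and at 1, 2, 5, 8 and 10 h. It was serially diluted and plated on 5% sheep blood agar at 37°C under 10% CO2, with counts read at 24 and 48 h. Detection threshold was 25 CFU/ml.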

The test system of series [10] is Streptococcus pneumoniae. In words: Antimicrobial activity against amoxicillin-intermediate resistant Streptococcus pneumoniae. It counts as functional.
Series [11] in a line: Terminal half life in Chinchilla lanigera at 40 mg/kg, iv. It is filed as ADME, organism-based. The conditions noted are these: in vivo, read-out: beta t1/2 (converted). Also noted: dose 40 mg/kg, route intravenous. The gist of the method:
(§2)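 Conscious, freely moving chinchillas were cannulated in the femoral artery and jugular vein. […] Arterial plasma was taken predose, at time zero and at 10-12 points up to 180 min, then stored at –60°C. Unbound drug was measured by ultrafiltration (1,500 x g, 15 min, 37°C) followed by C18 solid-phase extraction and HPLC.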

Series [12] is described as follows: Terminal half life in Chinchilla lanigera at 15 mg/kg, iv. It counts as ADME, organism-based. Conditions: in vivo, read-out: beta t1/2 (converted). On the set-up: dose 15 mg/kg, route intravenous. The gist of the method: as §2
Series [13] can be described thus: Cmax in Chinchilla lanigera at 40 mg/kg, iv followed by local dose of 13 to 235 ug/kg into intra-middle ear. It is filed as ADME, organism-based. Also noted: dose 40 mg/kg, route intravenous. The conditions noted are these: in vivo. The gist of the method: as §2
The nature of series [14]: Cmax in Chinchilla lanigera at 15 mg/kg, iv followed by local dose of 13 to 235 ug/kg into intra-middle ear. It is filed as ADME, organism-based. On the set-up: dose 15 mg/kg, route intravenous. The conditions noted are these: in vivo. The gist of the method: as §2
Series [15] deals with Streptococcus pneumoniae. In words: Antimicrobial activity against Streptococcus pneumoniae WT3 infected in bolus iv dosed Chinchilla lanigera assessed as log reduction in bacterial count within 5 hrs of additional local drug administration into intra-middle ear. It counts as functional. Put shortly:
as §1

One may read the Km as the concentration of substrate that gives half-maximal velocity. Usually MIC stands for the least concentration at which growth counts as inhibited. High values mean a need for much substance, low ones inhibition by little substance. One may read the Cmax as the highest concentration seen after dosing. Take `CC1(C)S[C@@H]2[C@H](NC(=O)[C@H](N)c3ccc(O)cc3)C(=O)N2[C@H]1C(=O)O` [AMOXICILLIN]: the Km in series [1] was 35.9 µg/mL; in series [2] it was 48.6 µg/mL; in series [3] it was 34 µg/mL; in series [4] it was 4.5 µg/mL; in [5], 54.9 µg/mL; in [6] it was 9.3 µg/mL. Besides, in series [7], the Km was 17.8 µg/mL. Moreover, the minimum inhibitory concentration (MIC) in the series with Streptococcus pneumoniae [8] was 8 µg/mL (≈ 21.9 µM); with Streptococcus pneumoniae [10], 1 µg/mL (≈ 2.74 µM). For the same compound, the Activity in the series with Streptococcus pneumoniae [9] turned out to be 2; in the series on Streptococcus pneumoniae [15] it was 5. In addition, the half-life in series [11] and in series [12] was 18 min throughout. The Cmax in series [13] came out at 8800 ng/mL; in series [14], 111 µg/mL.
